Data on 18 compounds can be found in PubChem BioAssay.

Test [1] is described as follows: OD615 S. cerevisiae growth inhibition, permissive medium, pilot counter-assay, permissive growth control for S. cerevisiae lifespan shortening project (AID 705;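 active = growth inhibition above 25% in both replicates, a cutoff set 3 SD above the mean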). As to conditions: OD615, 24 h, at 10 µM, hits give high values. Summed up: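 Material: engineered DeaD yeast; compound dosing: one dose 10 µM, DMSO 0.25% final; measure: yeast growth inhibition indicated by reduced 24 h OD615; detection: OD615 turbidity read; incubation: cells pre-grown 4 h, then 24 h compound exposure, 30 °C humidified; medium: permissive synthetic complete medium with raffinose and galactose carbon sources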

A short description of test [2]: Restrictive medium S. cerevisiae growth inhibition, OD615, pilot screen of yeast lifespan reduction project, restrictive growth control (AID 706;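 active = growth inhibition above a set limit, 3 SD over mean compound inhibition, in both replicates, cut at about 43% in these data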;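 note: modified DeaD lifespan yeast strain shifted to restrictive glucose medium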). As to conditions: OD615, 48 h, at 10 µM, hits give high values. Summed up:
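material = engineered S. cerevisiae DeaD strain | medium = glucose-based CSMM-D restrictive medium | times = 4 h pre-incubation, 48 h exposure at 30 °C | technique = OD615 absorbance reading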

Test [3] in a line: viability gain of MRP-1-high H69AR cells under doxorubicin, pilot screen, MRP-1 activator project, CellTiter-Glo, duplicate (AID 807;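 active = viability increase at or above a cutoff of the median across tested compounds plus 3 SD, cut at about 8.5% in these data, passing the limit was not always enough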;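 note: compound pretreatment 18-22 h then 72 h combined with doxorubicin; 0% = doxorubicin alone and 100% = vehicle without doxorubicin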). The conditions noted are these: H69AR viability with doxorubicin, CellTiter-Glo luminescence; at 10 µM; hits give high values.
A short description of test [4]: growth suppression of beta-catenin knockout HCT116, pilot screen, human colon tumor cells (AID 823;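 active = cell viability at or below a set limit in both duplicate runs, the limit being the all-compound median minus 4 SD, cut at about 23% in these data, passing the limit was not always enough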;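 note: 0% = wells killed by 20 µM Hyamine and 100% = untreated DMSO cell wells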). As to conditions: CellTiter-Glo, 60 h, at 10 µM, hits give low values.
Test [5] can be described thus: growth suppression of PTEN-deleted HCT116, pilot screen, cell-based, HCT116 clonal line, CellTiter-Glo (AID 824;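 active = viability at or below 27.92% in each of two runs, the all-compound median minus 4 SD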;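 note: 0% = 20 µM Hyamine control and 100% = vehicle cell control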). As to conditions: 60 h, at 10 µM, hits give low values. (In general: In ATP-based viability assays light output follows the ATP content of the culture.)
Test [6] is described as follows: inhibitors of the yeast RAM network, pilot screen, dse1pr::URA3 reporter, 5-FOA selection (AID 869).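 Note: 0% = DMSO wells with no growth and 100% = 10 µM 1-NA-PP1 with full growth; RAM network block rescues cells from 5-FOA so hits raise OD615 growth.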 The conditions noted are these: S. cerevisiae dse1pr::URA3 5-FOA growth, OD615, 2 d; at 10 µM; hits give high values; strain carries analog-sensitive mutant Cbk1 kinase.
Test [7] is described as follows: RAM signaling pathway blockade in yeast – S. cerevisiae, Pdr1DBD-CYC8 efflux-inhibited sensitized strain, primary screen (AID 1298;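 active = RAM network inhibition above 8.4% in each of two replicates, 3 SD over the compound average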;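 note: 0% = DMSO untreated cells without growth and 100% = 10 µM 1-NA-PP1 full growth; higher means more yeast growth rescued from 5-FOA killing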). As to conditions: S. cerevisiae cbk1-as DSE1-URA3 strain, 5-FOA growth OD615, 2 d; at 50 µM; hits give high values.

Unmarked numbers belong to inactive results. Records with an inconclusive call do not appear. The source made the active and inactive calls.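 Rule for the calls, unless noted: active = inhibition over a set limit, the all-compound mean plus 3 SD, in both replicate runs; inconclusive = over that limit in just one replicate run; inactive = at or under that limit in both runs.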

Turning to `CCOc1ccc(-c2nnc3ccc(SCC(=O)N4CCCCC4)nn23)cc1`, the figures for the growth inhibition in test [1] and in test [2] were -0.225% and 9.67%, respectively. Moreover, the viability increase in test [3] is -4.24%. For the same compound, the viability (as a rule, a read-out of living cells in per cent, often relative to untreated cells) is 110% in test [4] and 101% in test [5]. Moreover, in test [6], the inhibition (in general, the change of the read-out against control, counted positive when it falls) was 2.06%. The RAM network inhibition in test [7] was 1.25%.
Turning to `CCn1c(=O)cc(N2CCC3(CC2)OCCO3)[nH]c1=O`, the growth inhibition was -15.1% in test [1] and -8.98% in test [2]. Moreover, the viability increase in test [3] was 0.57%. Also, the results for the viability in test [4] and in test [5] were 96.8% and 93.2%, respectively. In addition, the inhibition in test [6] was 1.01%. The RAM network inhibition in test [7] is 1.74%.
`CS(=O)(=O)Nc1cccc2cccnc12`: the growth inhibition in test [1] is 5.63%; in test [2], -1.19%. Moreover, in test [3], the viability increase was -4.19%. In addition, the results for the viability in test [4] and in test [5] were 50.4% and 56.7%, respectively. Further, in test [6], the inhibition is 2.3%. The RAM network inhibition in test [7] was 0.27%.
With `Cc1ccc2oc(=O)c3cc(C(=O)NCCN4CCN(C)CC4)sc3c2c1`, the values for the growth inhibition in test [1] and in test [2] were -0.32% and -8.46%, respectively. In addition, in test [3], the viability increase is -1.81%. Also, the viability in test [4] was 85.5%; in test [5], 83.5%. Further, the inhibition in test [6] was 0.16%. Also, the RAM network inhibition in test [7] was 0.45%.
As for `Cc1ccc(N2CCN(S(=O)(=O)c3ccc(F)cc3)CC2)c(C)c1`, the growth inhibition in test [1] was -0.375%; in test [2], -15.2%. In addition, the viability increase in test [3] is -1.12%. In addition, the viability in test [4] is 66.6%; in test [5], 60.9%. Moreover, the inhibition in test [6] is -0.44%. Moreover, the RAM network inhibition in test [7] is 7.03%.
As for `CCOC(=O)N1CCC(NC(=O)c2csc3c2CCCC3)CC1`, the growth inhibition is -3.1% in test [1] and -14.7% in test [2]. The viability increase in test [3] is -2.82%. The viability is 95.2% in test [4] and 93.6% in test [5]. For the same compound, the inhibition in test [6] is 1.29%. For the same compound, the RAM network inhibition in test [7] is 3.9%.
As to `COc1ccc(OCC(O)CN2CCCCC2)cc1` (stereo unspecified), the growth inhibition in test [1] is -7.21%; in test [2] it was -11.1%. Besides, the viability increase in test [3] is -1.52%. The viability in test [4] was 95%; in test [5], 101%. Besides, the inhibition in test [6] is 1.59%. The RAM network inhibition in test [7] is 0.52%.
Regarding `CCOC(=O)CCSCC(=O)Nc1nnc(C)s1`, the growth inhibition was -1.14% in test [1] and -0.57% in test [2]. The viability increase in test [3] was 0.86%. Moreover, the viability in test [4] is 113%; in test [5], 100%. Also, the inhibition in test [6] is 0.55%. Moreover, the RAM network inhibition in test [7] was 3.07%.
Turning to `CCSc1nnc(NC(=O)CC)s1`, the growth inhibition was -14.2% in test [1] and -13.4% in test [2]. Further, in test [3], the viability increase is 1.42%. The viability in test [4] is 106%; in test [5] it was 99%. For the same compound, the inhibition in test [6] is 1.21%. For the same compound, the RAM network inhibition in test [7] is -0.32%.
For the compound `O=C(NCCN1C(=O)C2C3C=CC(C3)C2C1=O)NCc1ccccc1` (stereo unspecified), the growth inhibition in test [1] is -14.8%; in test [2] it was 3.81%. The viability increase in test [3] is -0.69%. Also, the results for the viability in test [4] and in test [5] were 102% and 99.8%, respectively. Moreover, the inhibition in test [6] is 1.61%. Besides, the RAM network inhibition in test [7] is 1.83%.
As for `O=S(=O)(NCC(c1cccnc1)N1CCN(c2ccc(F)cc2)CC1)c1cccs1` (stereo unspecified), the growth inhibition is -0.1% in test [1] and -0.165% in test [2]. In addition, the viability increase in test [3] is -1.56%. Besides, the viability in test [4] was 87.9%; in test [5], 86.8%. Moreover, the inhibition in test [6] was 2.22%. Moreover, the RAM network inhibition in test [7] was 3.87%.
As to `O=C(NCCN1CCOCC1)c1ccc2c(c1)N(Cc1ccc(F)cc1)C(=O)CS2`, the growth inhibition is -16.1% in test [1] and -8.1% in test [2]. Besides, the viability increase in test [3] was 3.02%. The viability in test [4] is 92.5%; in test [5], 88.9%. For the same compound, the inhibition in test [6] is 0.08%. For the same compound, the RAM network inhibition in test [7] is 0.11%.
For the compound `Cc1cc2n(c1)CCn1c(C)ccc1-2`, the growth inhibition is 18.4% in test [1] and 14.5% in test [2]. In addition, the viability increase in test [3] is -2.98%. For the same compound, the viability in test [4] was 97.8%; in test [5], 96.9%. The inhibition in test [6] is 1.99%. The RAM network inhibition in test [7] is 2.57%.
`Cc1ccc(C)c(N2CCN(CC(=O)Nc3ccc4[nH]c(=O)[nH]c4c3)CC2)c1`: the growth inhibition in test [1] is -13.7%; in test [2], -14.9%. Besides, the viability increase in test [3] was -5.54%. Further, the viability in test [4] was 92.9%; in test [5] it was 89.1%. Moreover, in test [6], the inhibition was 0.03%. Further, the RAM network inhibition in test [7] is 1.87%.
For `Nc1c(S(=O)(=O)c2ccccc2)c2nc3ccccc3nc2n1/N=C/c1ccco1`, the values for the growth inhibition in test [1] and in test [2] were -7.84% and -8.93%, respectively. Also, in test [3], the viability increase was -5.63%. Also, the viability in test [4] is 51.5%; in test [5], 52%. Also, in test [6], the inhibition was 2.34%. Moreover, the RAM network inhibition in test [7] was 4.98%.
Regarding `O=C1CC(C(=O)Nc2nccs2)C(c2ccccc2)O1` (stereo unspecified), the growth inhibition in test [1] was -4.84%; in test [2], -14.8%. Further, the viability increase in test [3] is -0.76%. Besides, the viability in test [4] is 107%; in test [5], 99.3%. In test [6], the inhibition was 0.94%. In addition, in test [7], the RAM network inhibition was 0.09%.
With `CCOc1ccc(OCC)c(NC(=O)CN2CCC(NC(=O)c3cccc(F)c3)CC2)c1`, the growth inhibition in test [1] is -3.75%; in test [2], -12.3%. Further, the viability increase in test [3] is -4.87%. In addition, the viability was 77.5% in test [4] and 78.7% in test [5]. Moreover, the inhibition in test [6] was 2.31%. Also, in test [7], the RAM network inhibition was 5.19%.
Turning to `O=c1cnn(-c2ccccc2)c(-c2ccccc2)c1`, the growth inhibition in test [1] was -15.7%; in test [2], -5.25%. Also, the viability increase in test [3] is -6.23%. For the same compound, the viability in test [4] was 31.1%; in test [5] it was 24% (active). The inhibition in test [6] is 2.04%. In addition, the RAM network inhibition in test [7] was 1.25%.
